Data set [1] relates to Leishmania amazonensis. Kind of data set: Antileishmanial activity against antimony-resistant Leishmania amazonensis MHOM/BR/1989/BA199 promastigote infected in Swiss mouse peritoneal macrophages after 72 hrs. In kind it is functional, organism-based. The conditions noted are these: MHOM/BR/1989/BA199, 72 h. An outline of the steps: (§1)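 Promastigotes of Sb(III)-sensitive and -resistant lines (resistant to Sb(III) up to 2700), maintained at 25 °C, pH 7.0, in α-MEM with 10% heat-inactivated FBS, kanamycin, ampicillin, L-glutamine, hemin and biopterin. Drugs dissolved in DMSO, diluted in α-MEM across a concentration range, final DMSO ≤0.2%.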

A short description of data set [2]: Cytotoxicity against Swiss mouse peritoneal macrophages after 24 hrs by MTT assay. In kind it is cell-based, Peritoneal macrophage cell. An outline of the steps: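 Macrophages from peritoneal lavage of Swiss mice with cold FBS-free RPMI-1640. Cells seeded at 4.0 × 10⁶/mL, adhered 1 h, non-adherent cells washed off. Compounds were DMSO stocks diluted in medium over a concentration range, final DMSO ≤0.2%. Viability read by MTT (5 mg/mL solution, 4 h further incubation). CC50 taken as the 50% cytotoxic concentration.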

Data set [3] concerns Leishmania amazonensis. Kind of data set: Antileishmanial activity against antimony-sensitive Leishmania amazonensis MHOM/BR/1989/BA199 promastigote infected in Swiss mouse peritoneal macrophages after 72 hrs. Particulars: MHOM/BR/1989/BA199, 72 h. It counts as functional, organism-based. Summed up:
as §1

In data set [4] the test system is Leishmania infantum. Kind of data set: Antileishmanial activity against antimony-sensitive Leishmania infantum MCAN/BR/2002/BH400 promastigote infected in Swiss mouse peritoneal macrophages after 72 hrs. It counts as functional, organism-based. Particulars: MCAN/BR/2002/BH400, 72 h. Summed up: as §1
Data set [5] in a line: Selectivity index, ratio of CC50 for Swiss mouse peritoneal macrophages to IC50 for antimony-sensitive Leishmania infantum MCAN/BR/2002/BH400 promastigote. It counts as functional. Summed up: (§2)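 SI = CC50 / IC50. CC50 is from Swiss mouse peritoneal macrophages, read by MTT after lavage and 1 h adherence. […] Promastigotes grown in α-MEM with 10% heat-inactivated FBS, hemin and biopterin, pH 7.0, 25 °C. DMSO ≤0.2% final. Triplicate.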

In data set [6] the test system is Leishmania infantum. Kind of data set: Ratio of potassium antimonyl tartrate IC50 to compound IC50 for antimony-sensitive Leishmania infantum MCAN/BR/2002/BH400 promastigote infected in Swiss mouse peritoneal macrophages. In kind it is functional.
Data set [7] relates to Leishmania amazonensis. Kind of data set: Ratio of potassium antimonyl tartrate IC50 to compound IC50 for antimony-sensitive Leishmania amazonensis MHOM/BR/1989/BA199 promastigote infected in Swiss mouse peritoneal macrophages. It counts as functional.
Data set [8] deals with Leishmania infantum. Kind of data set: Antileishmanial activity against antimony-resistant Leishmania infantum MCAN/BR/2002/BH400 promastigote infected in Swiss mouse peritoneal macrophages after 72 hrs. In kind it is functional, organism-based. The conditions noted are these: MCAN/BR/2002/BH400, 72 h. Summed up:
as §1

Data set [9] in a line: Selectivity index, ratio of CC50 for Swiss mouse peritoneal macrophages to IC50 for antimony-sensitive Leishmania amazonensis MHOM/BR/1989/BA199 promastigote. It counts as functional. An outline of the steps: as §2
Data set [10] in a line: Selectivity index, ratio of CC50 for Swiss mouse peritoneal macrophages to IC50 for antimony-resistant Leishmania infantum MCAN/BR/2002/BH400 promastigote. It counts as functional. Summed up:
(§3)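 SI = CC50/IC50. CC50 comes from Swiss mouse peritoneal macrophages, harvested by lavage with cold RPMI-1640 lacking FBS. Cells seeded at 4.0 × 10⁶/mL, allowed to adhere 1 h, then washed free of non-adherent cells. Viability read by MTT (5 mg/mL stock, 4 h).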

The nature of data set [11]: Selectivity index, ratio of CC50 for Swiss mouse peritoneal macrophages to IC50 for antimony-resistant Leishmania amazonensis MHOM/BR/1989/BA199 promastigote. In kind it is functional. Summed up: as §3

From ChEMBL document CHEMBL2375264, “Potent naphthoquinones against antimony-sensitive and -resistant Leishmania parasites: synthesis of novel α- and nor-α-lapachone-based 1,2,3-triazoles by copper-catalyzed azide-alkyne cycloaddition” (Eur J Med Chem, 2013) come the findings set out here.

Where only a bound is given, the exact number is not on record here.

Consider `O=C1C=C(n2cc(-c3ccc([N+](=O)[O-])cc3)nn2)C(=O)c2ccccc21`, for which the half-inhibitory concentration (IC50) in data set [1], in [3], in [4] and in data set [8] was greater than 100 µM throughout. Besides, in data set [2], the CC50 at 24 h came out at 50 µM. The “Ratio CC50/IC50” value in [5] and in data set [9] was less than 0.5 in each case. Besides, the “Ratio IC50” value in data set [6] is 2; in [7], 2.2.
For `CC1(C)CC(n2cc(C3CCCCC3)nn2)C2=C(O1)C(=O)c1ccccc1C2=O` (configuration not stated), the IC50 in data set [1] came out at 1.9 µM; in data set [3], 9.23 µM; in data set [4], 2.26 µM; in [8] it was 2.24 µM. The CC50 at 24 h in [2] was 8.59 µM. For the same compound, the “Ratio CC50/IC50” value in data set [5] amounted to 3.8; in data set [10] it was 3.83; in [9], 0.93; in data set [11] it was 4.52.
For `CCCCCc1cn(C2CC(C)(C)OC3=C2C(=O)c2ccccc2C3=O)nn1` (configuration not stated), the IC50 in data set [1] worked out at 1.95 µM; in data set [3] it was 6 µM; in data set [4], 2.04 µM; in [8], 2.2 µM. The same compound came in with a CC50 at 24 h in data set [2] of 6.89 µM. In addition, the “Ratio CC50/IC50” value is on record as 3.38 in [5], 3.13 in data set [10], 1.15 in data set [9] and 3.53 in [11].
`CCCc1cn(C2CC(C)(C)OC3=C2C(=O)c2ccccc2C3=O)nn1` (configuration not stated): the IC50 is 8.04 µM in data set [1], 4.37 µM in data set [3], 5.9 µM in data set [4] and 3.43 µM in data set [8]. Also, it took 14.8 µM to reach half-maximal cytotoxicity in data set [2] (CC50 at 24 h). In addition, the “Ratio CC50/IC50” value in data set [5] was determined as 2.5; in data set [10], 4.31; in data set [9], 3.38; in data set [11], 1.83.
With `CCC(C)(O)c1cn(C2CC(C)(C)OC3=C2C(=O)c2ccccc2C3=O)nn1` (configuration not stated), the IC50 in data set [1] was determined as 21.6 µM; in data set [3], 35.2 µM; in data set [4], 17.7 µM; in data set [8], 3.3 µM. The compound further came in with a CC50 at 24 h in data set [2] of 9.63 µM. The “Ratio CC50/IC50” value in [5] was determined as 0.54; in data set [10] it was 2.92; in [9], 0.27; in data set [11] it was 0.45.
Take `CC1(C)OC2=C(C(=O)c3ccccc3C2=O)C1n1cc(-c2ccccc2)nn1` (configuration not stated): the IC50 in [1] came to 1.2 µM; in [3] it was 2.14 µM; in data set [4] it was 1 µM; in data set [8], 1.01 µM. Further, in data set [2], the cytotoxic concentration (CC50) at 24 h stood at 8.01 µM. For the same compound, the “Ratio CC50/IC50” value in [5] is 8.01; in data set [10] it was 7.93; in data set [9] it was 3.74; in [11] it was 6.67.
Consider `CCCCCCc1cn(C2C3=C(OC2(C)C)C(=O)c2ccccc2C3=O)nn1` (configuration not stated), for which the IC50 in data set [1] came out at 4.23 µM; in [3], 11 µM; in [4], 1.12 µM; in data set [8] it was 1.12 µM. This compound yielded a CC50 at 24 h in [2] of 2.77 µM. Also, the “Ratio CC50/IC50” value in [5] was 2.47; in [10] it was 2.47; in data set [9], 0.25; in [11] it was 0.65.
As for `CCCCCc1cn(C2C3=C(OC2(C)C)C(=O)c2ccccc2C3=O)nn1` (configuration not stated), the IC50 in [1] came to 1.14 µM; in [3] it was 2.19 µM; in [4], 1.05 µM; in [8] it was 1.14 µM. The CC50 at 24 h in [2] came out at 16 µM. The “Ratio CC50/IC50” value was 15.02 in data set [5], 14 in data set [10], 7.29 in [9] and 14 in data set [11].
As for `CCC(C)(O)c1cn(C2C3=C(OC2(C)C)C(=O)c2ccccc2C3=O)nn1` (configuration not stated), the IC50 worked out at 27 µM in data set [1], 18 µM in data set [3], 1.45 µM in [4] and 25.4 µM in data set [8]. For the same compound, the CC50 at 24 h in data set [2] was determined as 17.9 µM. The “Ratio CC50/IC50” value in data set [5] is 12.36; in data set [10], 0.7; in data set [9] it was 0.99; in [11] it was 0.66.
For the compound `CC(C)(O)c1cn(C2C3=C(OC2(C)C)C(=O)c2ccccc2C3=O)nn1` (configuration not stated), the IC50 is 7.31 µM in data set [1], 14.2 µM in data set [3], 1.55 µM in [4] and 1.32 µM in data set [8]. The same compound returned a CC50 at 24 h in [2] of 19.8 µM. The “Ratio CC50/IC50” value in [5] was found to be 12.78; in [10], 15.01; in data set [9] it was 1.39; in data set [11], 2.71.
With `CC1(C)OC2=C(C(=O)c3ccccc3C2=O)C1n1cc(C2CCCCC2)nn1` (configuration not stated), the IC50 in data set [1] came out at 1.39 µM; in data set [3], 3.5 µM; in [4] it was 1.83 µM; in data set [8] it was 1.78 µM. The compound also returned a CC50 at 24 h in data set [2] of 18.7 µM. In addition, the “Ratio CC50/IC50” value in data set [5] is listed as 10.23; in [10], 10.51; in [9], 5.35; in data set [11], 13.47.
For the compound `CC(C)=CC1=C(O)C(=O)c2ccccc2C1=O`, the 50% inhibitory concentration (IC50) in data set [1], in data set [3], in data set [4] and in data set [8] was greater than 100 µM in each case. In data set [2], this compound yielded a CC50 at 24 h of 14.6 µM. Moreover, the “Ratio CC50/IC50” value in data set [5] and in data set [9] was less than 0.15 throughout.
With `CC1(C)OC2=C(C(=O)C(=O)c3ccccc32)C1n1cc(-c2ccccc2)nn1` (configuration not stated), the IC50 in data set [1] came to 1.03 µM; in data set [3] it was 1.11 µM; in [4], 1 µM; in [8], 1.04 µM. The compound further displayed a CC50 at 24 h in data set [2] of 3.42 µM. The “Ratio CC50/IC50” value in data set [5] is on record as 3.42; in data set [10] it was 3.29; in data set [9] it was 3.08; in data set [11] it was 3.32. Further, the “Ratio IC50” value in [6] worked out at 15.5; in data set [7], 23.
Take `CC1(C)CC2=C(O1)C(=O)c1ccccc1C2=O`: the IC50 in data set [1] worked out at 1.54 µM; in data set [3] it was 2.72 µM; in data set [4], 1.54 µM; in [8] it was 1.28 µM. Besides, in data set [2], it took 0.77 µM to reach half-maximal cytotoxicity (CC50 at 24 h). For the same compound, the “Ratio CC50/IC50” value in [5] amounted to 0.5; in data set [10] it was 0.6; in data set [9], 0.28; in data set [11] it was 0.5.
Take `CC1(C)CCC2=C(O1)C(=O)c1ccccc1C2=O` [ALPHA-LAPACHONE]: the IC50 in data set [1] turned out to be 15.2 µM; in data set [3], 16.1 µM; in data set [4], 13.9 µM; in data set [8], 5.85 µM. For the same compound, the CC50 at 24 h in data set [2] was found to be 3.8 µM. In addition, the “Ratio CC50/IC50” value in data set [5] was 0.27; in [10], 0.65; in data set [9], 0.24; in data set [11] it was 0.25.
As for `CC(C)=CCC1=C(O)C(=O)c2ccccc2C1=O` [LAPACHOL], the 50% inhibitory concentration (IC50) in [1] is 63.3 µM; in data set [3], 102 µM; in data set [4] it was 34.7 µM; in [8], 99.9 µM. In addition, in data set [2], half-maximal cytotoxicity (CC50 at 24 h) was put at 59.3 µM. For the same compound, the “Ratio CC50/IC50” value in data set [5] is 1.71; in data set [10] it was 0.59; in [9] it was 0.58; in [11], 0.94.
Turning to `CC1(C)CCC2=C(O1)c1ccccc1C(=O)C2=O` [LAPACHONE], the 50% inhibitory concentration (IC50) was 1.39 µM in data set [1], 2.9 µM in [3], 0.67 µM in [4] and 1.13 µM in data set [8]. The half-maximal cytotoxic concentration (CC50) at 24 h in data set [2] stood at 0.79 µM. The “Ratio CC50/IC50” value in data set [5] is recorded as 1.14; in data set [10], 0.7; in [9] it was 0.27; in data set [11], 0.57.
As to `CC1(C)CC2=C(O1)c1ccccc1C(=O)C2=O` [NOR-BETA-LAPACHONE], the IC50 was 1.59 µM in data set [1], 2.48 µM in data set [3], 1.14 µM in data set [4] and 1.6 µM in data set [8]. This compound also yielded a CC50 at 24 h in [2] of 1.55 µM. The “Ratio CC50/IC50” value in data set [5] worked out at 1.36; in data set [10] it was 0.97; in [9], 0.62; in data set [11] it was 0.97.
